Assay outcomes as filed in PubChem.
thrombin 1536 = inhibitors of human thrombin; AID 1046; P00734; inhibition, % at 5 µM; alpha-thrombin, Boc-VPR-AMC fluorogenic substrate cleavage; 220,000 compounds, 0.26% hits;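 active means inhibition at or above 40%; inactive means inhibition below 40%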;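 further: 0% = enzyme with no compound and 100% = wells without enzyme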
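Material: human alpha-thrombin protein. Incubation: reaction at ambient temperature. Technique: fluorescence of released AMC, ex 355 nm, em 460 nm. Control set: no-compound enzyme wells and no-enzyme blanks. Also added: Boc-VPR-AMC substrate, 15 µM final. Buffer or medium: pH 7.5 Tris (50 mM) with NaCl 150 mM, Tween 20 0.05%.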
FXIIa inh = inhibitors of human coagulation factor XIIa | P00748 | purified FXIIa, Boc-QGR-AMC fluorogenic substrate, 2 h | inhibition, % at 5 µM | 220,000 compounds, 0.3% hits; in the data active means inhibition above about 40%;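 further: 0% = enzyme with no compound and 100% = blank without enzyme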
Target sequence (P00748 20-372 limits assumed): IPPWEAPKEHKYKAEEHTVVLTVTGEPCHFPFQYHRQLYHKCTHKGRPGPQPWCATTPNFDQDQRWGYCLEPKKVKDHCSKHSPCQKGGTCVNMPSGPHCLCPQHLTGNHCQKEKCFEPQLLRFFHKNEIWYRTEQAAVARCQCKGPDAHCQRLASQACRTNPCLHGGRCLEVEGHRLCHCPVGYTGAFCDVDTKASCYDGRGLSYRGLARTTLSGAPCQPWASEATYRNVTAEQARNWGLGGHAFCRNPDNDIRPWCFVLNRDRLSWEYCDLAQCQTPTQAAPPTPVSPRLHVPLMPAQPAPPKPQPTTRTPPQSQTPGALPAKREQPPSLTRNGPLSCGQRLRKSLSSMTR
Target sequence (P00748 373-615 limits assumed): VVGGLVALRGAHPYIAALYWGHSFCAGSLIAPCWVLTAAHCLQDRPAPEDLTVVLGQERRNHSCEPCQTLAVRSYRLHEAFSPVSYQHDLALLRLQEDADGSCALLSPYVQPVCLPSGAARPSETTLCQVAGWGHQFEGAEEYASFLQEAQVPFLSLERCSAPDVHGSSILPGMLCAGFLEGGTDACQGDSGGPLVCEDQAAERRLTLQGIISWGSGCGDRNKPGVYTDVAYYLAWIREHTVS
FXIa inh = blocks human coagulation factor XIa protease activity; P03951; purified FXIa, Boc-Glu-Ala-Arg-AMC fluorogenic substrate; inhibition, % at 5 µM; 220,000 compounds, 0.14% hits; AID 798;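 active means inhibition of at least 40%; inactive means inhibition below 40%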;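 further: fluorescence of freed AMC excited at 355 nm; 0% = enzyme without compound and 100% = no enzyme blank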
hK5 inh = kallikrein 5 (human) inhibition. Q9Y337. inhibition, % at 5 µM. AID 873. recombinant hK5, fluorogenic AMC substrate cleavage. 210,000 compounds, 0.59% hits;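 active means inhibition of 40% or more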;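 further: 0% = enzyme controls without compound and 100% = no-enzyme blanks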
Numbers without * were called inactive; . = no result given. Only some compounds are listed: those with a hit (about 1% of all), similar ones and a draw of the others.

SMILES	thrombin 1536	FXIIa inh	FXIa inh	hK5 inh
O=C(Nc1nc(-c2ccccc2)cs1)c1ccc(S(=O)(=O)N2CCc3ccccc32)cc1	-2	15	59*	-9
CC(=O)c1cccc(N(CC(=O)O)S(C)(=O)=O)c1	-4	7	-8	8
CNCc1cc2ccc(C)cc2[nH]c1=O	9	0	6	45*
Nc1c(C(=O)NCc2cccnc2)sc(=S)n1-c1ccccc1	38	42*	15	35
CCOC(=O)CCNC(=O)N1CCCC(CNS(=O)(=O)c2cccs2)C1 (stereo not given)	41*	35	36	18
Cc1nnc(NC(=O)c2ccccc2F)s1	-5	11	7	-12
CCCCCc1nc2c(=O)[nH]c3ccccc3c2o1	-4	4	-6	4
CCCCCSc1nnc(-c2cc(Br)ccc2N)c(=O)[nH]1	15	27	16	42*
CCOc1ccccc1NC(=O)C1=C(C)NC(=S)NC1c1cccs1 (stereo not given)	-5	2	0	-13
COc1ccc(C2c3c(-c4cc(Cl)c(C)cc4O)n[nH]c3C(=O)N2Cc2cccnc2)cc1OC (stereo not given)	57*	25	9	19
O=C(O)c1cc(/C=N\O)ccc1OCc1ccccc1	8	2	3	51*
O=C(COC(=O)CCc1ccccc1)Nc1ncc(Cl)cc1Cl	42*	17	6	3
COc1ccc(O)c(/C=N/NC(=O)c2cc(=O)[nH]c3ccccc23)c1	20	66*	37	14
COc1ccc(/C=C2\N=C(SC)N(c3ccccc3OC)C2=O)cc1	-2	13	2	1
N/C(=N\OC(=O)c1cccc(Cl)c1)c1cccnc1	47*	13	-2	-1
CC1CN(CC(O)COC2CCC(C(C)(C)C)CC2)CC(C)O1 (stereo not given)	2	26	28	43*
CCn1cc(C(=O)NCCc2ccccc2)c(=O)c2cc(S(=O)(=O)N3CCCC3)ccc21	31	4	-2	-4
N=c1oc2ccccc2cc1-c1nc(-c2ccc(Cl)cc2)cs1	18	7	14	47*
COc1cc(NC2=CC(=O)CC(C)(C)C2)cc(OC)c1	-5	20	17	0
Cc1ccccc1C(=O)Nc1nnc(SC(C)C)s1	3	1	-5	-12
Cc1cccc(-n2c(C)nc3cc(C(=O)NCc4ccc5c(c4)OCO5)ccc32)c1	-1	8	8	-18
COc1ccc(CSc2nc(C)cc(C)c2S(C)(=O)=O)cc1	9	28	41*	34
Cn1cccc1CC(=O)N/N=C/c1cccc2ccccc12	8	11	10	-14
O=C(CCc1ccc(S(=O)(=O)N2CCCCC2)cc1)c1nnc(-c2ccccc2)o1	-3	6	-15	-23
COc1ccc(-c2ccc(-c3noc(-c4ccccc4C)n3)c(OC)n2)cc1	-7	3	-7	-8
SMILES	thrombin 1536	FXIIa inh	FXIa inh	hK5 inh
Cc1ccc(-c2csc(NC(=O)c3ccc(S(=O)(=O)N4CCc5ccccc54)cc3)n2)cc1	-1	26	21	-9
Cc1cc(Oc2ccc(-c3nnc(-c4ccccc4)o3)cc2[N+](=O)[O-])ccc1Cl	18	25	20	43*
CCN1C(=O)/C(=C\c2ccco2)C(C(=O)OC)=C1C	3	43*	25	10
COc1cc(S(=O)(=O)N2CCN(C(=O)c3ccccc3F)CC2)c(OC)cc1NC(C)=O	10	16	16	47*
O=S(=O)(Nc1ccccc1Cl)c1ccc(F)cc1	-5	11	-2	-1
Cc1ccc(NC2=NCC(=O)N2C2CCCC2)c(C)c1	22	26	12	112*
COc1ccccc1CC(=O)NN1C(=O)c2ccccc2C1=O	6	106*	3	44*
S=C(NC1CC2CCC1C2)N1CCN(c2cccc(Cl)c2)CC1 (stereo not given)	-5	2	-6	-6
O=C(NCc1ccccc1)NC(=O)c1ccncc1	3	19	3	40*
CSc1nc(-c2ccccc2)nc(N)c1C(C)=O	16	7	8	45*
COc1ccc2nc(-c3ccc(Cl)cc3)cc(C(=O)O)c2c1	-12	-11	-17	-4
CCn1c(SCC(=O)N2CCOCC2)nc(O)cc1=O	2	18	7	-5
Cc1sc(NC(=O)Cc2ccc3c(c2)OCO3)nc1-c1ccc2c(c1)CCN2C(=O)c1ccccc1F	2	13	4	-23
O=C(COC(=O)c1n[nH]c2ccccc12)Nc1cccc(S(=O)(=O)N2CCOCC2)c1	65*	0	11	-20
CCCCn1nc(CC(=O)O)c2ccccc2c1=O	-4	-3	-10	2
O=C(Nc1nc(-c2ccncc2)cs1)c1ccco1	-7	13	1	-8
CCn1c(=O)cc(SCC(=O)N2CCCCC2)c2ccccc21	13	19	5	121*
COc1ccc(CCN2C(=S)N(C)C(=O)C2CC(=O)Nc2ccc(F)cc2)cc1 (stereo not given)	-1	5	-10	4
Cc1ccc(-c2nnc(Nc3ccc4c(c3)OCO4)c3ccccc23)cc1S(=O)(=O)NC(C)C	-5	2	10	-21
COc1ccc(-c2nnc(SCC(=O)NCc3ccco3)n2C)cc1	-6	6	-8	-2
CN(C)S(=O)(=O)N1CCc2ccccc2C1	-21	-3	1	2
Cc1cc(C)c(C)c(S(=O)(=O)ON2C(=O)c3ccccc3C2=O)c1C	18	53*	72*	12
COc1ccc(/C=N/NC(=O)Cc2cc(OC)c(OC)cc2[N+](=O)[O-])cc1	-2	10	10	-3
Cc1sc(NC(=O)c2ccco2)c(CN2CCN(c3ccc(F)cc3)CC2)c1C	2	57*	30	-16
C=CCn1cnc2sc(C(=O)Nc3ccccc3OC)c(C)c2c1=O	-7	8	-3	0
SMILES	thrombin 1536	FXIIa inh	FXIa inh	hK5 inh
CNc1ccccc(-c2ccc3cc4c(cc3n2)OCO4)c1=O	-1	11	5	-11
CCOc1cc(/C=N/n2cnnc2)cc(Br)c1O	2	43*	24	6
CCCCCOC(=O)c1ccccc1C(=O)O	-2	-7	-6	-7
Cc1cc(NS(=O)(=O)c2ccc(NC(=O)CSc3nnc(-c4ccco4)n3N)cc2)nc(C)n1	62*	-8	-8	29
Cc1ccc(Cc2cnc(NC(=O)c3cccs3)s2)cc1	-5	18	-2	7
Nc1nnc(CCOc2ccc(Cl)cc2)s1	24	21	16	44*
CCCCNC(=O)Nc1ccc(C2SCCS2)cc1	20	11	6	60*
CCc1cc2c(NCC3CCCO3)nc(C)nc2s1 (stereo not given)	-2	7	2	-10
O=C1/C(=C/c2ccccn2)SC(=S)N1N1CCOCC1	2	11	7	-5
